In ChEMBL document CHEMBL5674868, “Cancer Cells Hijack PRC2 to Modify Multiple Cytokine Pathways” (PLoS One, 2015):
Calls of active or inactive are those of the source. No cut-off for these calls is given here.

Key:
Type in all cases: cell-based
[1] = target: Histone-lysine N-methyltransferase EZH2 (Homo sapiens) (UniProt Q15910); test: Inhibition of EZH2 in human HeLa cells assessed as effect on HPRT mRNA level after 6 hrs by RT-PCR analysis in presence of IFN-gamma
In short: (§1)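 Cells were treated for two four-day cycles with 2 μM GSK343 or UNC1999, then left untreated or stimulated with human IFNγ for 6 h. mRNA was measured by reverse transcription quantitative PCR and normalized to β-actin. Three biological replicates were run per treatment group.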

[2] = target: Histone-lysine N-methyltransferase EZH2 (Homo sapiens) (UniProt Q15910); test: Inhibition of EZH2 in human ASPC1 cells assessed as effect on IRF1 mRNA level after 6 hrs by RT-PCR analysis in presence of IFN-gamma; in short: as §1
[3] = target: Histone-lysine N-methyltransferase EZH2 (Homo sapiens) (UniProt Q15910); test: Inhibition of EZH2 in human MCF7 cells assessed as effect on IRF1 mRNA level after 6 hrs by RT-PCR analysis in presence of IFN-gamma
In short: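 Cells pretreated for two 4-day cycles with 2 µM GSK343 or UNC1999, then left unstimulated or given human IFNγ for 6 h. RNA reverse-transcribed and measured by quantitative PCR, normalized to β-actin. Three biological replicates per treatment group.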

[4] = target: Histone-lysine N-methyltransferase EZH2 (Homo sapiens) (UniProt Q15910); test: Inhibition of EZH2 in human A549 cells assessed as effect on IRF1 mRNA level after 6 hrs by RT-PCR analysis in presence of IFN-gamma; in short: as §1
[5] = target: Histone-lysine N-methyltransferase EZH2 (Homo sapiens) (UniProt Q15910); test: Inhibition of EZH2 in human HeLa cells assessed as effect on IRF1 mRNA level after 6 hrs by RT-PCR analysis in presence of IFN-gamma; in short: as §1
[6] = target: Histone-lysine N-methyltransferase EZH2 (Homo sapiens) (UniProt Q15910); test: Inhibition of EZH2 in human A549 cells assessed as increase in TNF-alpha-induced IL-6 level for 24 hrs by ELISA
In short: (§2)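 A549 cells were pretreated for two four-day cycles with 2 μM UNC1999 or with DMSO. They were seeded at 3×10^4/well, allowed to settle for 4 h, then given the indicated concentrations of IFNγ, IL1β, LPS or TNFα for 24 h. Secreted IL6, IL8 or CXCL10 in the supernatant was measured by ELISA in duplicate. n = 3; ANOVA followed by Fisher test.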

[7] = target: Histone-lysine N-methyltransferase EZH2 (Homo sapiens) (UniProt Q15910); test: Inhibition of EZH2 in human A549 cells assessed as increase in IL-1beta-induced IL-6 level for 24 hrs by ELISA; in short: as §2
[8] = target: Histone-lysine N-methyltransferase EZH2 (Homo sapiens) (UniProt Q15910); test: Inhibition of EZH2 in human A549 cells assessed as increase in LPS-induced IL-6 level for 24 hrs by ELISA; in short: as §2
[9] = target: Histone-lysine N-methyltransferase EZH2 (Homo sapiens) (UniProt Q15910); test: Inhibition of EZH2 in human A549 cells assessed as increase in LPS-induced IL-8 level for 24 hrs by ELISA; in short: as §2
[10] = target: Histone-lysine N-methyltransferase EZH2 (Homo sapiens) (UniProt Q15910); test: Inhibition of EZH2 in human A549 cells assessed as increase in IFN-gamma-induced CXCL10 level for 24 hrs by ELISA; in short: as §2
[11] = target: Histone-lysine N-methyltransferase EZH2 (Homo sapiens) (UniProt Q15910); test: Inhibition of EZH2 in human A549 cells assessed as increase in TNFalpha-induced CXCL10 level for 24 hrs by ELISA; in short: as §2
[12] = target: Histone-lysine N-methyltransferase EZH2 (Homo sapiens) (UniProt Q15910); test: Inhibition of EZH2 in human A549 cells assessed as increase in LPS-induced IL-8 level for 24 hrs by multiplexing laser bead assay
In short: (§3)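 A549 cells were pretreated with vehicle or UNC1999 over two four-day cycles at 2 μM. They were seeded at 3×10^4/well, rested for 4 h, then exposed for 24 h to no stimulus, 5 μg/ml E. coli LPS or 10 U/ml TNFα. Secreted cytokines in the supernatants were quantified by a 41-plex laser bead assay.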

[13] = target: Histone-lysine N-methyltransferase EZH2 (Homo sapiens) (UniProt Q15910); test: Inhibition of EZH2 in human A549 cells assessed as increase in LPS-induced IL-6 level for 24 hrs by multiplexing laser bead assay; in short: as §3
[14] = target: Histone-lysine N-methyltransferase EZH2 (Homo sapiens) (UniProt Q15910); test: Inhibition of EZH2 in human A549 cells assessed as increase in LPS-induced CCL-5 level for 24 hrs by multiplexing laser bead assay; in short: as §3
[15] = target: Histone-lysine N-methyltransferase EZH2 (Homo sapiens) (UniProt Q15910); test: Inhibition of EZH2 in human A549 cells assessed as increase in LPS-induced CSF-3 level for 24 hrs by multiplexing laser bead assay; in short: as §3
[16] = target: Histone-lysine N-methyltransferase EZH2 (Homo sapiens) (UniProt Q15910); test: Inhibition of EZH2 in human A549 cells assessed as increase in LPS-induced TGF-A level for 24 hrs by multiplexing laser bead assay; in short: as §3
[17] = target: Histone-lysine N-methyltransferase EZH2 (Homo sapiens) (UniProt Q15910); test: Inhibition of EZH2 in human A549 cells assessed as increase in LPS-induced VEGF-A level for 24 hrs by multiplexing laser bead assay; in short: as §3
[18] = target: Histone-lysine N-methyltransferase EZH2 (Homo sapiens) (UniProt Q15910); test: Inhibition of EZH2 in human A549 cells assessed as increase in LPS-induced PDGFA level for 24 hrs by multiplexing laser bead assay; in short: as §3
[19] = target: Histone-lysine N-methyltransferase EZH2 (Homo sapiens) (UniProt Q15910); test: Inhibition of EZH2 in human A549 cells assessed as increase in TNF-alpha-induced CXCL-10 level for 24 hrs by multiplexing laser bead assay; in short: as §3
[20] = target: Histone-lysine N-methyltransferase EZH2 (Homo sapiens) (UniProt Q15910); test: Inhibition of EZH2 in human A549 cells assessed as increase in TNF-alpha-induced IL-8 level for 24 hrs by multiplexing laser bead assay; in short: as §3
[21] = target: Histone-lysine N-methyltransferase EZH2 (Homo sapiens) (UniProt Q15910); test: Inhibition of EZH2 in human A549 cells assessed as increase in TNF-alpha-induced IL-6 level for 24 hrs by multiplexing laser bead assay; in short: as §3
[22] = target: Histone-lysine N-methyltransferase EZH2 (Homo sapiens) (UniProt Q15910); test: Inhibition of EZH2 in human A549 cells assessed as increase in TNF-alpha-induced CCL-5 level for 24 hrs by multiplexing laser bead assay; in short: as §3
[23] = target: Histone-lysine N-methyltransferase EZH2 (Homo sapiens) (UniProt Q15910); test: Inhibition of EZH2 in human A549 cells assessed as increase in TNF-alpha-induced CXCL-1 level for 24 hrs by multiplexing laser bead assay; in short: as §3
[24] = target: Histone-lysine N-methyltransferase EZH2 (Homo sapiens) (UniProt Q15910); test: Inhibition of EZH2 in human A549 cells assessed as increase in TNF-alpha-induced CCL7 level for 24 hrs by multiplexing laser bead assay; in short: as §3
[25] = target: Histone-lysine N-methyltransferase EZH2 (Homo sapiens) (UniProt Q15910); test: Inhibition of EZH2 in human A549 cells assessed as increase in TNF-alpha-induced TGFA level for 24 hrs by multiplexing laser bead assay; in short: as §3
[26] = target: Histone-lysine N-methyltransferase EZH2 (Homo sapiens) (UniProt Q15910); test: Inhibition of EZH2 in human A549 cells assessed as increase in TNF-alpha-induced VEGFA level for 24 hrs by multiplexing laser bead assay; in short: as §3
[27] = target: Histone-lysine N-methyltransferase EZH2 (Homo sapiens) (UniProt Q15910); test: Inhibition of EZH2 in human A549 cells assessed as increase in TNF-alpha-induced PDGFA level for 24 hrs by multiplexing laser bead assay; in short: as §3

Chain of Histone-lysine N-methyltransferase EZH2 (Homo sapiens) (Q15910 whole entry, looked up): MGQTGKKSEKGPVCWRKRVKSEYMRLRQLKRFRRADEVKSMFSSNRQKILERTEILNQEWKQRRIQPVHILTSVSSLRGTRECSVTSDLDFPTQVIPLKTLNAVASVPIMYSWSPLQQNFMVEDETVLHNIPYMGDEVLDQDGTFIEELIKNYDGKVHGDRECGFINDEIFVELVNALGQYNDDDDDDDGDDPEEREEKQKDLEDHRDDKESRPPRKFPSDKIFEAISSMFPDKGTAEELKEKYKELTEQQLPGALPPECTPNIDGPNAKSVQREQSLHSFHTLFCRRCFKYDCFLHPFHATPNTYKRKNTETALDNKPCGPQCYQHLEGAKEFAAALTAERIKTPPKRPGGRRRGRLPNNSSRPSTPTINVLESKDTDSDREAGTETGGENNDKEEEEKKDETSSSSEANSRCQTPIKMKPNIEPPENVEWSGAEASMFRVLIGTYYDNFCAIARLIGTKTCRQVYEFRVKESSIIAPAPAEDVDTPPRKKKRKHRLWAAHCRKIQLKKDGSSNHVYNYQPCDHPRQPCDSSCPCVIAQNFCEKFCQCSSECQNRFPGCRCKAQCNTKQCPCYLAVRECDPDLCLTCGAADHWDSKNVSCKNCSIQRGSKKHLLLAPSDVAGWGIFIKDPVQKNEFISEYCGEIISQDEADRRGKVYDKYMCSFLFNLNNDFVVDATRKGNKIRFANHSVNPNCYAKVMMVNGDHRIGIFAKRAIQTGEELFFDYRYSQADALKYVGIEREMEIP

For `CCCc1cc(C)[nH]c(=O)c1CNC(=O)c1cc(-c2ccc(N3CCN(C(C)C)CC3)nc2)cc2c1cnn2C(C)C`, the inhibition [1] was “inactive”, the inhibition [2] was “inactive” and the inhibition [3] was “inactive”. For the same molecule, the inhibition [4] was “inactive”, the inhibition [5] was “inactive” and the inhibition [6] was “Active”. For the same molecule, the inhibition [7] was “Active”, the inhibition [8] was “Active” and the inhibition [9] was “Active”. For the same molecule, the inhibition [10] was “Active”, the inhibition [11] was “Active” and the inhibition [12] was “Active”. For the same molecule, the inhibition [13] was “Active”, the inhibition [14] was “Active” and the inhibition [15] was “Active”. The inhibition [16] was “Active”, the inhibition [17] was “Active” and the inhibition [18] was “Active”. For the same molecule, the inhibition [19] was “Active”, the inhibition [20] was “Active” and the inhibition [21] was “Active”. For the same molecule, the inhibition [22] was “Active”, the inhibition [23] was “Active” and the inhibition [24] was “Active”. The inhibition [25] was “Active”, the inhibition [26] was “Active” and the inhibition [27] was “Active”.
